From publication PMC9870020 (Tissue Barriers, 2022)

Columns and labels:
[1] = cited from earlier work
[2] = 2 mM; cited from earlier work
[3] = concentration of 625 µM; cited from earlier work
[4] = system: Caco-2 epithelial cell layers; assay: Permeability of fluorescent markers; format: cell-based; details: Caco-2 layers
Method in brief: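 Caco-2 cells (passage 35–39) were grown 21 days on collagen-coated 0.33 cm2 inserts (0.4 µm pores) and equilibrated 30 min in warm HBSS. Test compound with FD-4 (0.25 mM) or other marker in HBSS was applied apically. Basolateral fluorescence (ex 485/em 520 nm) was read over 180 min against a calibration curve to give Papp. TEER was measured before and after. Triplicates, mean ± S.D.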

[5] = system: nasal epithelial cell layers; details: cited from earlier work
[6] = system: epithelial cells; details: cited from earlier work
[7] = system: epithelial cell layers; details: cited from earlier work

## CCCCCCCCCC(=O)[O-].[Na+] [C10, sodium caprate]
[1]
  Toxicity of C10: no toxicity was demonstrated

## CCCCCCCCCCCCOS(=O)(=O)[O-].[Na+] [SDS, Sodium dodecylsulfate]
[2]
  Toxicity of SDS: toxic

## CC(C)(C)[C@]1(O)CC2OC(=O)CC23C(=O)OC2OC(=O)[C@H](O)C231 (stereo partly shown) [bilobalide, Bilobalide]
[3]
  Cytotoxicity of bilobalide: no cytotoxicity

## L-myr-ARRAR [LW-5]
[4]; Figure 6A, peptides 50 µM, FD-4 0.25 mM, 180 min, mean n = 3
  Permeability of FD-4 (Papp) in the presence of L-R5 analogues: significantly lower than with L-R5

## L-myr-ARRWR [L-R5]
[5]
  Reversibility of TJ modulation by the peptide: rapidly reversible
[5]; nasal epithelial cell layers in vitro, previously shown
  Size of molecules transported paracellularly with L-R5: up to 4 kDa
[6]
  Epithelial cytotoxicity in vitro: lack of epithelial cytotoxicity
[4]; L-R5 50 µM, from sodium fluorescein, FD-4 and FD-150 permeability
  Molecular weight limit of opening of TJs caused by L-R5: 150 kDa
[4]; Figure 5, L-R5 50 µM, 180 min, mean n = 3
  Permeability of sodium fluorescein in the presence of L-R5: higher permeability compared to FD-4
[7]
  Passage of the peptide across epithelial cell layers: not to cross epithelial cell layers
